Test results as given in publication PMC5723703 (Pharmacology Research & Perspectives, 2017).
Values joined by “and” are separate entries in the source; they are usually repeats but may differ in a detail not shown here. Equal entries are not always repeated. Where two headings read alike, the source gives them in different places. Blank lines part the entries; values can stand above or below the molecule they belong to.

Columns and labels:
S1P2 receptor [1] = target: T1, S1P2 receptor (Homo sapiens, UniProt O95136); assay: Impedance-based analysis of S1P2 receptor signaling in CHO-hS1P2 cells; assay type: cell-based; details: 0.05-5000 nM
Wistar rats [2] = assay: Blood lymphocyte count in rats after oral administration; assay type: in vivo, rat
human S1P3 receptor = human S1P3 receptor (Homo sapiens, UniProt Q99500); assay type: biochemical
C57BL/6 mice [3] = assay: Lymphocyte count and plasma concentration in mice; assay type: in vivo, mouse; details: three repeated doses of 6 mg·kg^‐1·day^‐1, day 0 vs day 2 (data not shown)
human S1P5 receptor = human S1P5 receptor (Homo sapiens, UniProt Q9H228); assay type: biochemical
human S1P4 receptor = target: T2, human S1P4 receptor (Homo sapiens, UniProt O95977); assay type: biochemical
T2 sequence (O95977 1-384): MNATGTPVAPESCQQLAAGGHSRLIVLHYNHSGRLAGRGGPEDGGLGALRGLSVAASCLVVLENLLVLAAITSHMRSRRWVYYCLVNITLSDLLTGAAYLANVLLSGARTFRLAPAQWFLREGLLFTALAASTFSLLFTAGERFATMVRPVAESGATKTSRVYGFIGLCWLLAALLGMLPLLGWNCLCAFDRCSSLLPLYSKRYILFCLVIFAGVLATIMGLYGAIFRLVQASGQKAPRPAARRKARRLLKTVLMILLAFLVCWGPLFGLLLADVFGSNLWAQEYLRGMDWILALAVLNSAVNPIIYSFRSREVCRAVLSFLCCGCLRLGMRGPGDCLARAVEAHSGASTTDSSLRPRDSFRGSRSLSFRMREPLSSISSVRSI
Procedure, shortened: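 Membranes from CHO cells expressing recombinant human S1P4 were used for (35S)-GTPγS binding as a measure of G protein activation. EC50 was fitted with the compound's own maximal response as the top and the no-effect level of the lowest concentration as the bottom.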

[4] = Compound concentrations in rat plasma; assay type: in vivo; details: for plasma concentration at time of maximal lymphocyte count reduction (6 hours): rats
Wistar rats [5] = assay: In vivo lung function; parameters: species or system rat; details: n = 10
Procedure, shortened: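 Male Wistar rats (200-250 g), acclimatised at least 7 days, were unrestrained, conscious and breathing spontaneously in whole-body plethysmograph chambers (calibrated with a 5 mL air injection), one rat per chamber. Baseline was recorded for 120 min. Single oral dosing used 0.25% methylcellulose/0.05% Tween 80 vehicle, followed by recording for 6 h.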

rat mesenteric arteries = assay: Isometric force development, isolated rat mesenteric arteries
Procedure, shortened: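 After CO₂ euthanasia, two mesenteric artery rings (1.5 mm, 2nd and 3rd branch) were mounted on 20 μm wires in a wire myograph with modified Krebs-Henseleit buffer. Viability was checked with KCl 60 mmol/L. Endothelium was confirmed by acetylcholine (10^-5 mol/L) relaxation of rings precontracted with U46619 (10^-6 mol/L).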

human bronchi = assay: Isometric force development, isolated human bronchial rings
S1P1 receptor [6] = target: T3, S1P1 receptor (Homo sapiens, UniProt P21453); assay type: biochemical
S1P1 receptor [7] = target: T3, S1P1 receptor; assay: Ca2+ signaling in CHO cells expressing recombinant human S1P1 receptor; assay type: cell-based
S1P1 receptor [8] = target: T3, S1P1 receptor; assay type: biochemical; remark: listed apart in the source
rat trachea = assay: Isometric force development, isolated rat tracheal rings
S1P1 receptor [9] = target: T3, S1P1 receptor; assay: Ca2+ mobilization assay; assay type: cell-based
[10] = test system: spontaneous hypertensive rats; assay: Blood pressure and heart rate by telemetry in conscious SHR; assay type: in vivo, rat
S1P2 receptor [11] = target: T1, S1P2 receptor; assay type: biochemical
C57BL/6 mice [12] = assay: Mouse MOG33-55 EAE model with spinal cord histopathology; assay type: in vivo
Procedure, shortened: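 EAE was induced in 6-week-old female C57BL/6JOlaHsd mice with 150 μg MOG33-55 in CFA, s.c. into both flanks under isoflurane, plus a pertussis toxin boost. Dosing was 6 mg·kg^‐1·day^‐1 or vehicle (0.25% methylcellulose, 0.05% Tween 80) from day 0 or day 14, with daily scoring 0–5. Spinal cords were taken after saline perfusion, formalin-fixed, and 4 μm sections stained with HE and cresyl violet/Luxol fast blue; naïve mice served as controls.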

[13] = EC50 hS1P4, (35S)-GTPγS, CHO membranes, geometric mean, n = 2‐4
[14] = percentage of maximal response induced by 1 or 10 μmol·L^‐1 S1P

T1 sequence (O95136 whole entry): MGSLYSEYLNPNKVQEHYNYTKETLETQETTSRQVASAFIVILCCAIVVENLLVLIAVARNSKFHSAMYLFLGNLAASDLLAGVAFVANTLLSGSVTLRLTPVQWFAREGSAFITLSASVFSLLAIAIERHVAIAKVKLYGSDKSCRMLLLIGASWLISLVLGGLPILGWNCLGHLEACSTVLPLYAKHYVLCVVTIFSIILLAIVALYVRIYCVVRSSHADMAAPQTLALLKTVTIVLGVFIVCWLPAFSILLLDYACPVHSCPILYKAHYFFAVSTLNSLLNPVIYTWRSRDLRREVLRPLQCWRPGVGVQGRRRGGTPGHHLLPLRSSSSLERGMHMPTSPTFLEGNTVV
T3 sequence (P21453 whole entry): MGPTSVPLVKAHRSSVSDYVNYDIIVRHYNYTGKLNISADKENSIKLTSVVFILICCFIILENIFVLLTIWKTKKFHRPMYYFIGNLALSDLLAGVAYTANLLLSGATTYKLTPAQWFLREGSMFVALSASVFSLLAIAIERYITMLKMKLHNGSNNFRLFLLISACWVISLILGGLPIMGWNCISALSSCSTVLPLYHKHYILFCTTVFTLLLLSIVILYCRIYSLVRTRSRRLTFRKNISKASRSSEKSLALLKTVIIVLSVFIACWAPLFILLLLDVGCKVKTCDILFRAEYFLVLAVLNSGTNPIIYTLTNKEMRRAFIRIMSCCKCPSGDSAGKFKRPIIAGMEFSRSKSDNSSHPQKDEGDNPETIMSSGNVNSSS
Sequence of human S1P3 receptor (Q99500 whole entry): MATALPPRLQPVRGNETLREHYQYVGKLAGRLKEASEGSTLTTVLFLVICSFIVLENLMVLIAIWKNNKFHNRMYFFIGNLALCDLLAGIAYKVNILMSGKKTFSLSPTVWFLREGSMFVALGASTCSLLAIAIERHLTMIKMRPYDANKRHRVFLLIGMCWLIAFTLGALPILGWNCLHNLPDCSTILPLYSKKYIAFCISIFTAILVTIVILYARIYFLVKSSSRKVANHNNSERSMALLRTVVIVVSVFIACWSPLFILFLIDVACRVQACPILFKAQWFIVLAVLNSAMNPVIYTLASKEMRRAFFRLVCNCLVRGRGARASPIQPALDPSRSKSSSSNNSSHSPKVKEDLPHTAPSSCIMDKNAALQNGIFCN
Sequence of human S1P5 receptor (Q9H228 whole entry): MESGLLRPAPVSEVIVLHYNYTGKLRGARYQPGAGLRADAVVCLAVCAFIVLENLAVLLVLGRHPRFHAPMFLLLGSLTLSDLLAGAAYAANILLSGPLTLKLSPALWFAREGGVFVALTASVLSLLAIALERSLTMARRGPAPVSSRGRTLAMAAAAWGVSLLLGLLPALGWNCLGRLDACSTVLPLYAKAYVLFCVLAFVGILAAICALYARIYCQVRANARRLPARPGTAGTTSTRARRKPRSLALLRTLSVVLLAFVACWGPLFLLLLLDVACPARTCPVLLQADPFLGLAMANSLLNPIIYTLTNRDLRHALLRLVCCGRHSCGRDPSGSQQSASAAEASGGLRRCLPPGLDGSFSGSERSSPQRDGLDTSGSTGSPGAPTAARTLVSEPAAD

SMILES: CCc1cc(-c2noc(-c3cc(OC)nc(C4CCCC4)c3)n2)cc(C)c1OC[C@@H](O)CO [Cenerimod, (S)‐3‐(4‐(5‐(2‐cyclopentyl‐6‐methoxypyridin‐4‐yl)‐1,2,4‐oxadiazol‐3‐yl)‐2‐ethyl‐6‐methylphenoxy)propane‐1,2‐diol]
S1P2 receptor agonist activity in more sensitive (cellular) assays (S1P2 receptor [1]): no S1P2 receptor agonist activity | single oral dose at which plateau of lymphocyte reduction is reached (Wistar rats [2]): 1 mg·kg^‐1 | time until lymphocyte count returned to predose levels (Wistar rats [2]; 1 mg·kg^‐1 single oral dose): ≤ 48 h | decrease of blood lymphocyte count (Wistar rats [2]; 1 mg·kg^‐1 single oral dose, P < .001): 63 ± 4% | blood lymphocyte count after dosing (Wistar rats [2]; 1 mg·kg^‐1 single oral dose, from 7900 ± 690 before dosing): 2900 ± 370 lymphocytes/μL | time until lymphocyte count returned to physiological levels after the last dose (Wistar rats [2]; 1 mg·kg^‐1·day^‐1 oral for 7 days (data not shown)): ≤ 2 days | reduction of blood lymphocyte count at 48 hours (Wistar rats [2]; 3 mg·kg^‐1 single oral dose): more than 40% | time until lymphocyte count returned to physiological levels after the last dose (Wistar rats [2]; 3 mg·kg^‐1·day^‐1 oral for 7 days (data not shown)): ≤ 4 days | reduction of peripheral blood lymphocyte count after 48 hours (Wistar rats [2]; 10 mg·kg^‐1 single oral dose): 65 ± 3% | EC50 (human S1P3 receptor): 228 nM | fold less active at the S1P3 receptor than S1P (human S1P3 receptor; (35S)-GTPγS EC50 ratio): at least 2000 fold | fold less active at the S1P3 receptor than pFTY720 (human S1P3 receptor; (35S)-GTPγS EC50 ratio): 400 fold | Emax (human S1P3 receptor; read-out: E max (%) hS1P3): 81% | compound accumulation (C57BL/6 mice [3]): absence of compound accumulation | EC50 (human S1P5 receptor): 36 nM | fold less potent on the S1P5 receptor than pFTY720 (human S1P5 receptor; (35S)-GTPγS EC50 ratio): 70 fold | fold more potent on the S1P5 receptor than the natural ligand S1P (human S1P5 receptor; (35S)-GTPγS EC50 ratio): twofold | Emax (human S1P5 receptor; read-out: E max (%) hS1P5): 65% | EC50 (human S1P4 receptor; EC50 S1P4 receptor, (35S)-GTPγS, human recombinant receptor): 2100 nM | EC50 (human S1P4 receptor; [13]): 2130 nM | Emax (human S1P4 receptor; read-out: E max (%) hS1P4): 123% | plasma concentration ([4]; 4 hours after oral administration of 100 mg·kg^‐1, Wistar rats (Penh study)): 4.4 ± 0.6 μg·mL^‐1 | Tmax ([4]; Wistar, rat, plasma, po): 3 h | plasma concentration at time of maximal lymphocyte count reduction (6 hours) ([4]; 1 mg·kg^‐1 single oral dose): 41 ± 2 ng·mL^‐1 | plasma concentration at time of maximal lymphocyte count reduction (6 hours) ([4]; 10 mg·kg^‐1 single oral dose): 869 ± 73 ng·mL^‐1 | Penh (index of bronchoconstriction) vs vehicle (Wistar rats [5]; 100 mg·kg^‐1 p.o., 4 hours evaluation period): did not increase | contraction of rat mesenteric arteries (rat mesenteric arteries; 10 μmol·L^‐1, n = 4): did not contract | contraction of human bronchi (human bronchi; 10 μmol·L^‐1): no contraction | EC50 (S1P1 receptor [6]): 2 nM | EC50 (S1P1 receptor [7]): 124 nM | fold higher potency on the S1P1 receptor compared to the natural ligand S1P (S1P1 receptor [8]; (35S)-GTPγS EC50 ratio): 16 fold | Emax (S1P1 receptor [8]; read-out: E max (%) hS1P1): 126% | contraction of upper and lower rat trachea (rat trachea; highest tested concentration 10 μmol·L^‐1, n = 4): complete lack of response | EC50 (S1P1 receptor [9]): 1040 nM | fold less potent in Ca^2+ signaling than in (35S)‐GTPγS assays (S1P1 receptor [9]; HUVEC): approximately 500 fold | effect on heart rate (HR) ([10]; 30 mg·kg^‐1 single oral dose): no effect | decrease of mean arterial blood pressure (MAP) ([10]; 30 mg·kg^‐1 single oral dose, 48 hours observation period): 9 ± 3 mmHg | EC50 (S1P2 receptor [11]): > 10000 nM | agonist activity on the S1P2 receptor (S1P2 receptor [11]; up to the highest tested concentration (10 μmol·L^‐1)): no detectable agonist activity | mice completely protected from disease development (C57BL/6 mice [12]; 6 mg·kg^‐1·day^‐1 from day 0 (preventive), n = 8): Five out of eight | clinical score reached (maximum reduction), all treated mice (C57BL/6 mice [12]; 6 mg·kg^‐1·day^‐1 from day 14 (therapeutic), n = 8): 0.5 | incidence and severity of spinal cord demyelination (C57BL/6 mice [12]; preventive or therapeutic regimen, 6 mg·kg^‐1·day^‐1): equally reduced | maximal clinical score of the individual mice that developed disease (C57BL/6 mice [12]; preventive treatment 6 mg·kg^‐1·day^‐1, three of eight mice): 2.5 and 3.0 and 0.5 | time to reach clinical score of 0.5 after treatment initiation, two mice (C57BL/6 mice [12]; therapeutic treatment): ≤ 11 days

SMILES: CCCCCCCCc1ccc(CCC(N)(CO)CO)cc1 [FTY720, reference compound]
Penh (index of bronchoconstriction) vs vehicle (Wistar rats [5]; 3 or 10 mg·kg^‐1 p.o. single dose): significant dose‐dependent increases | decrease of heart rate (HR) ([10]; 3 mg·kg^‐1 single oral dose): 26 ± 8 bpm | increase of mean arterial blood pressure (MAP) ([10]; 3 mg·kg^‐1 single oral dose, 48 hours observation period): 12 ± 2 mmHg

SMILES: CCCCCCCOc1ccc(CCC(N)(CO)COP(=O)(O)O)cc1C(F)(F)F (stereo not drawn) [p-amiselimod (pMT-1303)]
rat trachea constriction (rat trachea; lower rat trachea, 1 μmol·L^‐1 and 10 μmol·L^‐1): induced effective rat trachea constriction

More lines, main results first:

EC50 (human S1P3 receptor): 0.1 nM | EC50 (human S1P4 receptor; [13]): 60 nM | EC50 (S1P1 receptor [9]): 34 nM
SMILES: CCCCCCCCCCCCC/C=C/[C@@H](O)[C@@H](N)COP(=O)(O)O [S1P, Sphingosine‐1‐phosphate, reference compound]
constriction of lower rat trachea (rat trachea; 1 μmol·L^‐1, in presence of Ca^2+ (2.5 mmol·L^‐1), n = 3): induced lower rat trachea constriction

E max (%) hS1P5 (human S1P5 receptor; [14]): 43% | E max (%) hS1P4 (human S1P4 receptor; [14]): 109% | EC50 (human S1P4 receptor; read-out: EC50 hS1P4, (35S)-GTPγS, CHO membranes, geometric mean, n = 2‐4): 64 nM | contraction of rat mesenteric arteries (rat mesenteric arteries; 1, 10 or 100 nmol·L^‐1, n = 4): concentration‐dependent contraction | pEC50 contraction of human bronchi (human bronchi; mean ± SEM, n = 4): 6.4 ± 0.5 | E max (%) hS1P2 (S1P2 receptor [11]; [14]): 11%
SMILES: CCCCCCCCc1ccc(CCC(N)(CO)COP(=O)(O)O)cc1 (stereo not drawn) [pFTY720, reference compound]
E max contraction of human bronchi (human bronchi; % of reference contraction to KCl (50 mmol·L^‐1), mean ± SEM, n = 4): 86.5 ± 20.2% | contraction of upper and lower rat trachea (rat trachea; 10, 100 or 1000 nmol·L^‐1, n = 4): concentration‐dependent contractile response
